Results as given in ChEMBL document CHEMBL4308855, “Synthesis, in vitro and in vivo evaluation of 2-aryl-4H-chromene and 3-aryl-1H-benzo[f]chromene derivatives as novel α-glucosidase inhibitors” (Bioorg Med Chem Lett, 2019).
The source made the active and inactive calls. The calls are words filed in the database; no cut-off is given here.

Key:
Saccharomyces cerevisiae [1] = test: Inhibition of Saccharomyces cerevisiae alpha-glucosidase at 1 mM using […] preincubated for 5 mins followed by substrate addition and measured after 15 mins relative to control; details: in the assay text read “p-nitrophenyl alpha-D-glucopyranoside” for “p-nitrophenyl beta-D-glucopyranoside”
Outline: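 Single-concentration screen at 1 mM against S. cerevisiae α-glucosidase. p-Nitrophenyl-α-D-glucopyranoside substrate was fixed at 1 mM, well above the Km determined in fixed-time runs, to saturate the enzyme. Inhibition is relative to the negative control, with significance by Student t-test (p < 0.05).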

[2] = Inhibition of Saccharomyces cerevisiae alpha-glucosidase using […] preincubated for 5 mins followed by substrate addition and measured after 15 mins; details: in the assay text read “p-nitrophenyl alpha-D-glucopyranoside” for “p-nitrophenyl beta-D-glucopyranoside”
Outline: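 S. cerevisiae α-glucosidase with p-nitrophenyl-α-D-glucopyranoside substrate fixed at 1 mM (above Km, saturating). Inhibitor was tested across a 10^-3–10^-9 M range. IC50 was obtained by nonlinear regression of the concentration–inhibition data.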

Rattus norvegicus [3] = test: In vivo inhibition of intestinal maltase-glucoamylase in Wistar rat assessed as reduction in postprandial hyperglycemia at 5 mg/kg, po pretreated for 30 mins followed by maltose challenge and measured after 30 to 120 mins by OMTT; assay type: functional, organism-based
Outline: (§1)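 Male Wistar rats received the test agent per os at the dose in the line, then a 2 g/kg maltose load. Blood glucose was followed after the maltose challenge. n = 5 per group, reported as m ± SEM. Comparisons were by 1-way ANOVA against vehicle and the reference group.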

Rattus norvegicus [4] = test: In vivo inhibition of intestinal maltase-glucoamylase in Wistar rat assessed as reduction in postprandial hyperglycemia at 2.2 mg/kg, po pretreated for 30 mins followed by maltose challenge and measured after 30 to 120 mins by OMTT; assay type: functional, organism-based; outline: as §1
Saccharomyces cerevisiae [5] = test: Potency index, ratio of acarbose IC50 to test compound IC50 for Saccharomyces cerevisiae alpha-glucosidase
Alpha glucosidase = Alpha glucosidase (Homo sapiens, UniProt O43451+P10253+P14410+Q2M2H8); test: Inhibition of alpha-glucosidase (unknown origin) using p-nitrophenyl beta-D-glucopyranoside as substrate measured after 20 mins; assay type: protein assay

| inhibition (Saccharomyces cerevisiae [1]) | IC50 [2] | SMILES | also measured |
| --- | --- | --- | --- |
| 91.7% | 649 µM | CCc1ccc(C2=CCc3c(ccc4ccccc34)O2)cc1 |  |
| 55.8% | 544 µM | C[C@H]1O[C@H](O[C@H]2[C@H](O)[C@@H](O)[C@@H](O[C@H]3[C@H](O)[C@@H](O)C(O)O[C@@H]3CO)O[C@@H]2CO)[C@H](O)[C@@H](O)[C@@H]1N[C@H]1C=C(CO)[C@@H](O)[C@H](O)[C@H]1O (some centres not stated) [ACARBOSE] | inhibition (Rattus norvegicus [3]): Active |
| 36.1% |  | COc1ccc(C2C=C(c3ccc(O)cc3)Oc3ccc4ccccc4c32)cc1 (configuration not stated) |  |
| 60.8% | 62.3 µM | C1=C(c2ccccc2)Oc2ccccc2C1c1ccccc1 (configuration not stated) | inhibition (Rattus norvegicus [4]): Active; Ratio IC50 (Saccharomyces cerevisiae [5]): 9 |
| 43.7% | > 1000 µM | COc1ccc(C2C=C(c3ccccc3)Oc3ccc4ccccc4c32)cc1OC (configuration not stated) |  |
| 47.6% | 898 µM | Cc1ccc(C2=CC(c3ccc(Cl)cc3)c3c(ccc4ccccc34)O2)cc1 (configuration not stated) |  |
| 14.9% |  | Clc1ccc(C2=CC(c3ccc(Cl)cc3)c3c(ccc4ccccc34)O2)cc1 (configuration not stated) |  |
|  |  | Oc1cc(O)c2c(c1)O[C@@H](c1ccc(O)c(O)c1)[C@H](O)C2 [(-)-CATECHIN] | IC50 (Alpha glucosidase): 53.8 µM |
| 18.3% |  | Clc1ccc(C2C=C(c3ccccc3)Oc3ccc4ccccc4c32)cc1 (configuration not stated) |  |
| 10.8% |  | C1=C(c2ccccc2)Oc2ccc3ccccc3c2C1 |  |
| 19.7% |  | COc1ccc(C2CCc3c(ccc4ccccc34)O2)cc1 (configuration not stated) |  |
| 69% | 950 µM | Clc1ccc(C2=CC(c3ccccc3)c3ccccc3O2)cc1 (configuration not stated) |  |
| 39.6% |  | C1=C(c2ccccc2)Oc2ccc3ccccc3c2C1c1ccccc1 (configuration not stated) |  |
